Screens (PubChem BioAssay)
Measles CPE: compounds protecting cells from measles virus cytopathic effect, primary screen, measles RdRp inhibitor project, single point, MLSMR library, absorbance. Measles virus-infected cells, CPE protection. protection (pct of control), % at 4 µM. actives 1.5% (n = 140,000); in the data active means protection mostly above about 24%, no sharp cut-off; inactive means mostly below about 26%
BB579 growth dn: growth inhibitors of yeast BB579 in restrictive medium, primary screen, yeast lifespan-shortening project, S. cerevisiae; OD615, 48 h; AID 804, 2007; actives 0.51% (n = 140,000); inhibition, % at 10 µM;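 active means inhibition above a set limit, 3 SD over the mean compound inhibition, cut at about 44% in these data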
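Assay system: S. cerevisiae DeaD strain BB579 yeast. Medium: CSMM-D restrictive synthetic medium containing dextrose (glucose). Times: 4 h cell preincubation, 48 h compound exposure, 30 °C humidified. Signal: OD615 turbidity measurement. Benchmarks: positive control amphotericin B 10 µg/mL.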
RAM inhibit: inhibitors of the yeast RAM network, primary screen, dse1pr::URA3 reporter, 5-FOA selection. S. cerevisiae dse1pr::URA3 reporter, 5-FOA growth OD615, 2 d; analog-sensitive cbk1-as2 kinase mutant strain. inhibition, % at 50 µM. actives 1.8% (n = 190,000);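 active means inhibition above a set limit, 3 SD over mean compound inhibition, cut at about 8.4% in these data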;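 further: inhibition rescues growth on 5-FOA so higher OD means more RAM inhibition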
Yeast life ext: compounds extending yeast replicative lifespan, primary screen, S. cerevisiae, OD615; S. cerevisiae growth with nicotinamide; deaD strain in restrictive glucose medium; inhibition of the nicotinamide effect, % at 10 µM; actives 0.68% (n = 130,000); AID 775, 2007;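 active means inhibition above a set limit, placed 3 SD over the median of all compounds, cut at about 26% in these data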
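System: Modified budding yeast, DeaD strain | Buffer or medium: Restrictive glucose medium | Also added: 1.5 mM nicotinamide | Doses: 10 µM single point, 0.25% DMSO | Schedule: 48 h compound exposure at 30 °C, humidified | Detection: Absorbance at 615 nm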
Each line names hits and unclear results; the compound was inactive in the other large screens. In the library only some 3.6% were active in any assay of this set; here they are far more common.

CS(=O)(=O)N1CCC(C(=O)N2CCN(C(c3ccccc3)c3ccccc3)CC2)CC1	none (no result: Measles CPE, BB579 growth dn, Yeast life ext)
C=C(C)Cn1c(SCC)nc2ccccc2c1=O	Measles CPE 28
Cc1cccc(CSc2nnnn2-c2ccccc2)c1	Measles CPE 69
CCOc1cc(/C=N/NC(=O)c2ccc(-c3csc(Nc4ccc(C)cc4)n3)cc2)ccc1OCC(=O)O	RAM inhibit 8.9 (no result: Measles CPE, BB579 growth dn, Yeast life ext)
CCOC(=O)c1sc(NC(=O)CSc2nncs2)c(C(=O)OCC)c1C	none
CCCN1CNC(=S)N(c2cc(C)ccc2C)C1	Measles CPE 34 (no result: Yeast life ext)
C=CCn1c(C)cc(C(=O)CSc2nc3ccccc3c(=O)[nH]2)c1C	Yeast life ext 69
O=C(COC(=O)c1cc2ccccc2cc1O)NC(=O)NCc1ccco1	none (no result: Measles CPE, BB579 growth dn, Yeast life ext)
CS(=O)(=O)c1nc(-c2ccco2)cc(C(F)(F)F)n1	Yeast life ext 89
O=C1OCC(CO)(CO)N=C1NNc1cc(Cl)ccc1Cl	BB579 growth dn 64
C/C(N)=C(/C#N)C(=O)COC(=O)Cc1coc2cc(C)ccc12	none (no result: Measles CPE, BB579 growth dn, Yeast life ext)
C=C(C)Cn1c(SCC#N)nc2ccccc2c1=O	none
Cc1nc(C)n(CC(=O)N2CCCC(C(=O)c3cccc4ccccc34)C2)n1 (configuration not stated)	none (no result: Measles CPE, BB579 growth dn, Yeast life ext)
Cc1cc(C)cc(NC(=S)NCCCO)c1	none
COc1ccc(S(=O)(=O)NCCSCc2ccccc2C)cc1Br	RAM inhibit 9.9
CC(=O)Oc1ccc2oc(C)c(C(=O)N3CCOCC3)c2c1	Measles CPE 39
c1ccc(OCc2nc3c4c(ncn3n2)-c2ccccc2CC42CCCC2)cc1	RAM inhibit 8.4
Cc1cc(C)nc(N2CCC(C(=O)NCC3CCCCC3)CC2)n1	Measles CPE 33
C=CCn1c(C)cc(C(=O)CSc2nnc(Cc3ccccc3)o2)c1C	RAM inhibit 9.8
Cc1ccc(S(=O)(=O)N2CCCCCC2)cc1[N+](=O)[O-]	none
O=C(NNc1nc(-c2ccccc2)c2cc(Br)ccc2n1)c1ccc(S(=O)(=O)N2CCOCC2)cc1	none
CCOc1ccc(NC(=S)N2CCc3cc(OC)c(OC)cc3C2COc2ccc3c(C)cc(=O)oc3c2)cc1 (configuration not stated)	RAM inhibit 9.9
O=C(Oc1cccccc1=O)c1ccccc1	none (no result: Measles CPE, BB579 growth dn, Yeast life ext)
O=C(CC1(c2ccc(Cl)cc2)C2CC3CC(C2)CC1C3)NCCO (configuration not stated)	none (no result: Measles CPE, BB579 growth dn, Yeast life ext)
O=c1c2c([N+](=O)[O-])cc([N+](=O)[O-])cc2sn1-c1ccc(Br)cc1	BB579 growth dn 45
COc1ccc2nc(NC(=O)C3CCN(S(=O)(=O)c4cnc[nH]4)CC3)sc2c1	none
COc1ccc(C(=O)On2c(-c3ccc(Br)cc3)nc3ccccc3c2=O)cc1	Yeast life ext 96
COc1ccc([N+](=O)[O-])cc1NC(=O)CC1SC(=Nc2cccc(C)c2C)N(/N=C/c2cccc(OC)c2OC)C1=O (configuration not stated)	RAM inhibit 10.4 (no result: Measles CPE, BB579 growth dn, Yeast life ext)
O=C(Cn1cnc2c(oc3ccccc32)c1=O)NCC1CCCO1 (configuration not stated)	Measles CPE 27
CC(=O)N1CCC2(CC1)CC(=O)c1cc(OCC(=O)N3CCOCC3)ccc1O2	none (no result: Measles CPE, BB579 growth dn, Yeast life ext)
COc1ccc(CCC(=O)Nc2cc(S(C)(=O)=O)ccc2Cl)cc1	none (no result: Measles CPE, BB579 growth dn, Yeast life ext)
CCOC(=O)c1csc(NC(=O)CC2CCCC2)n1	none (no result: Measles CPE, BB579 growth dn, Yeast life ext)
COc1c2c(nc3occc13)C(CCC(C)(C)O)(OC)C(O)CC2 (configuration not stated)	Measles CPE 76
COCCCNC(=O)c1ccc([N+](=O)[O-])c(Cl)c1	Measles CPE 36
O=C(Nc1cccc(N=Cc2cc(Br)cc(Br)c2O)c1)c1ccco1	BB579 growth dn 100
Cc1ccc(NC(=O)COC(=O)c2cc(Cl)ccc2[N+](=O)[O-])c(C)c1	none
COc1ccc(C(=O)NC2CCCCCC2)cc1S(=O)(=O)Nc1ccc(Br)cc1	Measles CPE 32
CN(/C(=N/S(=O)(=O)c1cccs1)c1ccccc1)c1ccccc1	Measles CPE 29
Cc1cccc(Nc2nnc(SCC(=O)NCc3cccs3)s2)c1C	none
CNc1nc(-c2ccccc2)nc(-c2ccccc2)c1C#N	Measles CPE 61
Cc1ccccc1OCCC(=O)OCC(=O)Nc1cc(S(=O)(=O)N2CCOCC2)ccc1Cl	none (no result: Measles CPE, BB579 growth dn, Yeast life ext)
NC(N)=Nc1nc2ccc(Cl)cc2c(=O)[nH]1	none (no result: Measles CPE, BB579 growth dn, Yeast life ext)
COc1ccc(-c2nn(-c3ccccc3)cc2/C=C/C(=O)N2CCOCC2)cc1OC	none (no result: Measles CPE, BB579 growth dn, Yeast life ext)
COC(=O)/C(=C/c1c[nH]c2ccccc12)[N+](=O)[O-]	Yeast life ext 26
Cc1cc(C)cc(NC(=O)C(Nc2ccccc2)c2ccccc2)c1 (configuration not stated)	Measles CPE 46.4
Cn1/c(=N/N=C/c2ccccn2)sc2ccccc21	none (no result: Measles CPE, BB579 growth dn, Yeast life ext)
COc1cc(OC)cc(-c2nc3ccccc3c(=O)n2OC(=O)c2ccc(Br)cc2)c1	Yeast life ext 71
O=C(O)c1cc([N+](=O)[O-])ccc1N1CCCCC1	Measles CPE 21
CC(C)CNC(=O)c1cccc(NC(=O)CSc2ccc(Cl)cc2)c1	RAM inhibit 9.8
c1ccc(-c2cc3n(c2)CCc2ccccc2-3)cc1	none (no result: Yeast life ext)
COC(=O)CNC(=O)Cn1nc(C)c([N+](=O)[O-])c1C	none (no result: Measles CPE, BB579 growth dn, Yeast life ext)
COc1ccc([N+](=O)[O-])cc1NC(=O)CSc1ccccc1	Measles CPE 66
Cc1cccc(Nc2nnc(SCC(=O)NCc3cccs3)s2)c1	RAM inhibit 8.5 (no result: Measles CPE, BB579 growth dn, Yeast life ext)
COc1ccccc1OCCn1cc(/C=C(\C#N)C(=O)NCc2cccs2)c2ccccc21	none
COC(=O)/C(=C/c1cn(C)c2ccccc12)[N+](=O)[O-]	Yeast life ext 74
CC(Oc1ncnc2ccccc12)C(=O)Nc1cccc(S(=O)(=O)N2CCOCC2)c1 (configuration not stated)	none
CCc1ccc(N/C(SCc2ccccc2C)=C(/C#N)C(=O)NCc2ccco2)cc1	RAM inhibit 11
O=C(OCC#CCSc1nnc(-c2ccncc2)o1)c1cccs1	none
Cn1c(=O)[nH]c(=O)c2c1nc(CN1CCN(c3cccc(Cl)c3)CC1)n2CCCc1ccccc1	RAM inhibit 9.5
CC(=O)NCC12CC3CC(C1)CC(C(=O)O)(C3)C2	none
CN1CCN(C(=O)c2cnn3c2NC(c2ccccc2)CC3C(F)(F)F)CC1 (configuration not stated)	none (no result: Measles CPE, BB579 growth dn, Yeast life ext)
COc1cccc(NCc2ccc([N+](=O)[O-])s2)c1	Measles CPE 48
O=Cc1ccc(-c2ccccc2C(=O)O)o1	none (no result: Measles CPE, BB579 growth dn, Yeast life ext)
O=C(Nc1cccc([N+](=O)[O-])c1)c1ccn[nH]1	none (no result: Measles CPE, BB579 growth dn, Yeast life ext)
CCOc1cc(/C=N/Nc2cccc(C(=O)O)c2)ccc1OC(=O)c1ccccc1	none (no result: Measles CPE, BB579 growth dn, Yeast life ext)
Cc1[nH]n(-c2ccccc2)c(=O)c1C(C[N+](=O)[O-])c1ccc(Cl)cc1 (configuration not stated)	none
C=CCc1c(OC)ccc2ccc(=O)oc12	Measles CPE 36
CCSc1nc(N)nc(-c2cccs2)c1C#N	BB579 growth dn 84
CCOc1cc(C(N)=O)cc(Br)c1OCc1ccccc1	none (no result: Measles CPE, BB579 growth dn, Yeast life ext)
